Screening data: PubChem BioAssay, several laboratories
An excerpt weighted towards active compounds, which were near 4.1% of everything screened.
ATG4B inhibitor: inhibitors of human ATG4B cysteine protease; 340,000 tested, 0.51% active; ATG4B cleavage of LC3-PLA2, NBD-HPC fluorescence, 1 h; inhibition, % at 8.33 µM; in the data active means inhibition above about 40%
Target sequence (Q9Y4P1 whole entry, looked up): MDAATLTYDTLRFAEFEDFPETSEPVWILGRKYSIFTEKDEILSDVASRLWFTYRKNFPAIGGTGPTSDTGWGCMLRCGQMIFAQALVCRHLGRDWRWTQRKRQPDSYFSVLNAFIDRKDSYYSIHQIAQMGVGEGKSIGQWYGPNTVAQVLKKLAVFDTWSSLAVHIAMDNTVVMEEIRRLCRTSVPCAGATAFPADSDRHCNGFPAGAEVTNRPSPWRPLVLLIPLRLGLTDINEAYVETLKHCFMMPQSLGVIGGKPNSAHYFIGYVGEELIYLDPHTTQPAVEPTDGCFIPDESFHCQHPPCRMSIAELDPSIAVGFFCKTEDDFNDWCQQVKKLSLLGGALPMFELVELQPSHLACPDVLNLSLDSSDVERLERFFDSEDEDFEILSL
MPTP inh: blocks calcium-induced mitochondrial swelling; inhibition, % at 10 µM; 360,000 tested, 1.4% active; isolated mouse mitochondria, Ca2+ swelling absorbance, 30 min;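 active means inhibition of 50% or more, scaled per plate between neutral and stimulator controls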;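 further: 0% = DMSO wells given calcium and 100% = 1 mM EGTA wells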
SMARCA2 act: increases SMARCA2 function in MMTV reporter cells | 370,000 tested, 1% active | MG213 cells, MMTV-luciferase reporter, dexamethasone, overnight | activation, % at 9.1 µM; in the data active means activation above about 7.8%;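 further: 0% = vehicle wells and 100% = reference activator wells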
MC4R antag cAMP: human MC4R antagonism in cAMP assay. 360,000 tested, 0.48% active. MC4R-expressing cells, MTII-stimulated cAMP, LANCE TR-FRET. P32245. inhibition, % at 6.5 µM;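 active means inhibition above its plate's cutoff, the mean of tested wells on that plate plus 3 SD, cut at about 29% in these data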;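 further: 0% = Melanotan II alone and 100% = Melanotan II plus saturating MCL0020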
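Assay system: human MC4R-expressing U2OS cells; reagent: Melanotan II stimulation of cells; dosing: 6.5 µM single dose; timing: compound 30 min, challenge 1 h, detection 1 h; signal: TR-FRET cAMP assay; replicates: one well per compound, no replicates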
MC4R barr agon: agonists of human melanocortin 4 receptor (MC4R) beta-arrestin | P32245 | U2OS MC4R beta-arrestin complementation, luminescence; percent of melanotan II response, DMSO zero | activation, % at 8.9 µM | 360,000 tested, 0.98% active | AID 540308;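 active means activation above a per-plate cutoff, the mean activation of sample wells on that plate plus 3 SD, cut at about 8% in these data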
cAMP nonselect: counter-screen for MC4R antagonists: nonselective cAMP signaling inhibitors. inhibition, % at 6.5 µM. AID 602193. 1,600 tested, 26% active. shares compounds with MC4R antag cAMP. parental U2OS, forskolin cAMP, LANCE TR-FRET;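 active means mean inhibition over triplicates above the low-control well mean plus 3 SD, set per campaign, cut at about 13% in these data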;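 further: signal is single emission at 671 nm which falls as cellular cAMP rises; 0% = forskolin-stimulated wells and 100% = buffer without forskolin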
MC4R antag conf: human MC4R cAMP antagonism confirmation | MC4R-expressing cells, MTII-stimulated cAMP, TR-FRET | shares compounds with MC4R antag cAMP | inhibition, % at 6.5 µM | 1,600 tested, 27% active; in the data active means inhibition above about 29%;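 further: 0% = agonist stimulated wells alone and 100% = agonist stimulated wells plus saturating reference antagonist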
Starred values were filed as active, the others as inactive; x = not tested or not shown; + = active, no number.

SMILES	ATG4B inhibitor	MPTP inh	SMARCA2 act	MC4R antag cAMP	MC4R barr agon	cAMP nonselect	MC4R antag conf
COC(=O)C[C@H]1CC[C@@H]2[C@@H](COc3ccc(NC(=O)Nc4ccccc4OC)cc3C(=O)N2C)O1	x	x	-4.3	x	x	x	x
COc1cccc(-c2nnc(-c3ccc(C(F)(F)F)cc3)o2)c1	4.7	0.6	0.6	13.5	5.6	x	x
CCCCn1c(N)c(N(CCC(C)C)C(=O)CCCc2nc3ccccc3s2)c(=O)[nH]c1=O	1.4	-0.2	-2.9	29.9*	-1.9	4.5	15.4
COc1ccc(CC2(CO)CCN(Cc3cnn(C)c3C)CC2)cc1	-2.8	-0.2	-0.5	29.7*	-0.8	-2.9	-14.3
CC(C)(C)c1ccc(OCCSc2nc3ccccc3n2CC(=O)O)cc1	-4.5	-0.2	0.3	33.8*	-0.6	-2.2	-3.8
Cc1nc(=O)c(-c2ccccc2)c(C)n1-c1ccccc1	3.4	-0.2	-0.1	30.9*	1.8	-6.4	-2.9
Cc1ccc(N2C(=O)C3ON(c4ccccc4)C(c4ccncc4)C3C2=O)cc1 (stereo not given)	-4.3	23.4	1.8	10.1	-1.1	x	x
CCOc1ccc(C2C(C(=O)c3ccc(C)o3)=C(O)C(=O)N2c2nc(C)c(C(=O)OC)s2)cc1 (stereo not given)	4.2	3.0	1.6	+	1.0	74.5*	143.4*
O=C1C(Cl)=C(NCCc2ccccc2)C(=O)c2ccccc21	-1.6	1.1	7.5	42.4*	-3.9	9.5	-18.3
CC(C)(C)C1CCc2c(sc(NC(=O)C3CC=CCC3C(=O)O)c2C#N)C1 (stereo not given)	11.0	33.7	5.0	28.8*	-0.9	3.8	11.1
COC(=O)[C@H](CC(C)C)N(CCCc1cn(Cc2ccccc2)nn1)S(=O)(=O)c1ccccc1Br	x	x	0.3	x	x	x	x
O=C(Nc1ccc(F)cc1)Nc1nc2ncccn2c1-c1ccc(F)cc1	x	x	-1.5	x	x	x	x
Cc1cccc(N2C(=O)C(O)=C(C(=O)c3cccs3)C2c2ccccc2)n1 (stereo not given)	6.8	4.4	1.4	29.9*	-0.9	6.0	16.6
CC(=O)N1CCN(c2cc(-c3ccccc3)nc3cc(-c4cccc(Cl)c4)nn23)CC1	x	0.3	-3.5	40.9*	4.7	0.5	8.3
O=C(c1ccoc1)N1CCN(c2cc(-c3ccccc3)nc3cc(-c4ccc(Br)cc4)nn23)CC1	x	1.3	-1.6	16.1	1.8	x	x
CC(=O)Oc1c(C(C)C)cc(N(C(C)=O)c2ccccc2)cc1C(C)C	-11.6	2.9	-4.2	32.9*	1.3	-0.3	4.2
CCOC(=O)c1ccc(N=c2sc(C(=O)OC)cc(=O)n2Cc2ccco2)cc1	1.2	0.2	0.3	31.7*	0.8	9.9	36.3*
CN(c1cccc(NC(=O)c2ccc(N(C)S(=O)(=O)c3ccccc3)cc2)c1)S(C)(=O)=O	-3.5	3.4	-4.0	41.7*	-0.4	5.7	0.2
COC(=O)c1cccc(OC[C@@H](O)CN2CCC(C(O)(c3ccccc3)c3ccccc3)CC2)c1	x	x	0.0	x	x	x	x
COC(=O)[C@]12CCCCC=C1N(Cc1ccc(OC)cc1)C(=O)[C@@H]2CC(=O)NCC12CC3CC(CC(C3)C1)C2	x	x	-1.2	x	x	x	x
Cc1cc(C)nc(NS(=O)(=O)c2ccc(NC(=O)Cc3ccccc3)cc2)n1	2.8	-0.8	-0.7	35.0*	1.4	1.8	-12.4
CN(C)c1nc(=NCc2ccco2)ss1	-5.7	-0.6	x	9.5	-1.2	x	x
CCOC(=O)C1=C(c2ccccc2)NC(=O)NC1c1ccc(OC)cc1 (stereo not given)	-5.9	0.3	0.0	19.4	-2.2	x	x
Cc1ccccc1CN1CCCCC(NC(=O)Nc2ccccc2)C1=O (stereo not given)	x	x	-2.9	x	x	x	x
CCOCC(=O)Nc1ccccc1C(=O)O	-4.0	-1.5	3.9	29.8*	-1.2	1.3	-14.4
SMILES	ATG4B inhibitor	MPTP inh	SMARCA2 act	MC4R antag cAMP	MC4R barr agon	cAMP nonselect	MC4R antag conf
O=C1OCCC1Sc1nc2cc(Cl)ccc2n1Cc1ccccc1 (stereo not given)	-9.0	0.6	-1.7	47.8*	-2.1	12.2	33.3*
COCCOc1ccc(C(F)(F)F)cc1NC(=O)CN1C(=O)NC2(CCCc3ccccc32)C1=O (stereo not given)	-0.2	0.6	-5.2	4.4	1.0	x	x
Cc1ccc(CN2CCN(CCCn3cnc4c(OCc5ccccc5)ncnc43)CC2)cc1	-9.8	0.8	-3.1	1.0	3.1	x	x
C=CCN1CC(COCCCC)Oc2ccc(Cl)cc2S1(=O)=O (stereo not given)	x	x	-4.9	x	x	x	x
CC(C)CC(=O)Nc1ccnn1C1CCN(C(=O)c2ccc(Cl)cc2F)CC1	-1.6	0.8	-1.4	8.5	-2.1	x	x
C=CCN1C(=O)[C@@H](CC(=O)NCc2ccccc2)[C@]2(C(=O)OC)CCCCC=C12	x	x	-3.5	x	x	x	x
CCCCN(C)C(=O)c1nc2ccccn2c1CN1CCN(C/C=C/c2ccccc2)CC1	-0.3	-0.3	0.6	35.0*	-0.9	-3.0	3.8
O=C(NCC(c1cccs1)N1CCOCC1)c1cnc(Cl)c(Cl)c1 (stereo not given)	6.2	-0.1	3.4	30.2*	-4.0	17.4*	37.8*
O=C(CN1C(=O)c2cccc([N+](=O)[O-])c2C1=O)N1CCN(c2ccc(F)cc2)CC1	-7.4	0.9	-2.2	34.4*	-0.7	26.7*	43.4*
c1ccc(NN=C2c3ccccc3-c3ccccc32)cc1	1.1	5.8	-1.7	3.5	0.4	x	x
CCOC(=O)[C@@H](CCc1ccccc1)N[C@@H](C)C(=O)N1CCC[C@H]1C(=O)O	x	x	-2.6	x	x	x	x
CCC(C)N(C(=O)CSc1nnc(-c2cccnc2)n1C1CCCCC1)C(C)CC (stereo not given)	x	x	3.0	x	x	x	x
C[C@H](O)[C@@H]1C(=O)N2CCc3c([nH]c4cccc(-c5ccccc5)c34)[C@@H]2C[C@@H]1N(C)C(=O)c1ccco1	x	x	-1.3	x	x	x	x
Cc1ccccc1C(=O)NNC1CC(=O)N(c2ccc3c(c2)OCCO3)C1=O (stereo not given)	-0.4	0.8	-0.6	-4.7	-0.5	x	x
CCN1Cc2nnn(Cc3ccccc3)c2-c2cc(F)ccc2S1(=O)=O	x	x	-3.8	x	x	x	x
COc1ccc(NC(=O)CSc2nc3ccccc3c(=O)n2CCNC(C)=O)cc1	-2.1	1.6	0.8	3.0	2.9	x	x
O=C(Nc1cccc(NC(=O)c2ccc(Br)o2)c1)c1ccccc1	-2.0	-0.5	1.6	34.4*	-0.8	1.4	5.0
COc1ccc(S[C@]2(C(=O)N(C)C)CC(=O)N(C(=O)c3ccccc3)[C@@H]2c2ccc(OC)cc2)cc1	x	x	-0.8	x	x	x	x
